Bioassay records deposited in PubChem by several laboratories.
Compounds with a hit are over-represented: about 5.6% of the library has one in this group of screens.
UPR XBP1 act – adaptive UPR (XBP1) activation | 330,000 tested, 0.33% active | activation, % at 20 µM | AID 463104 | CHO-XBP1 luciferase reporter, IRE1-XBP1 UPR activation, luminescence; percent of tunicamycin response, DMSO as zero;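 active = versus positive control, 20 µM dose yields 30% or more activation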;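 note: 100% = tunicamycin at 10 µg/mL and 0% = DMSO only wells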
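Material: CHO cell line with stable XBP1 luciferase reporter; schedule: 16-18 h cell attachment at 37 °C, then 6 h compound exposure; signal: glow luminescence from Steady-Glo reagent; medium: serum-containing F12 medium, 10% FBS; benchmarks: tunicamycin 10 µg/mL and vehicle-only wells; read-out: percent activation relative to tunicamycin reference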
CHOP UPR activ – apoptotic UPR (CHOP) activation | CHO-CHOP luciferase reporter, luminescence; percent of tunicamycin response over DMSO baseline | activation, % at 10 µM | 330,000 tested, 0.34% active;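 active = at 10 µM dose, activation of 40% or more, normalized to positive control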;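 note: 100% = tunicamycin at 10 µg/mL and 0% = DMSO alone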
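Evaluation: % reporter activation, DMSO baseline versus tunicamycin full activation; System: CHO-CHOP luciferase reporter cell line; Input: 500 cells/well; Incubation: 6 h compound treatment, 37 °C; Measured by: Steady-Glo luciferase luminescence; Dosing: one dose, 10 µM in 0.5% DMSO; Buffer or medium: F12 medium, 10% FBS; Benchmarks: positive tunicamycin 10 µg/mL, negative DMSO alone.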
MPTP inh – blocks calcium-induced mitochondrial swelling; isolated mouse mitochondria, Ca2+ swelling absorbance, 30 min; inhibition, % at 10 µM; 360,000 tested, 1.4% active; AID 602449;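 active = inhibition of 50% or more, scaled per plate between neutral and stimulator controls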;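 note: 0% = DMSO wells given calcium and 100% = 1 mM EGTA wells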
aDG glyco act – increases alpha dystroglycan glycosylation; AID 624168; 360,000 tested, 0.22% active; activation, % at 10 µM; Pro5-aDG cells, alpha-DG glycosylation AlphaScreen (IIH6); 0% Pro5, 100% B10-LARGE cell signal;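 active = activation of at least 8% versus controls, or a plate z-score of at least 8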;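 note: Pro5 are CHO cells carrying HIG-tagged alpha-DG that lacks glycosylation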
NR3A LBD binder – NR3A (human) ligand-binding domain modulation. NR3A LBD differential scanning fluorimetry, Tm shift; 0% = protein alone, 100% = glycine-bound protein. Tm shift relative to glycine control, % at 25 µM. 340,000 tested, 2.5% active. AID 1259313;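 active = melting temperature shift of at least 10% of the positive control shift, at one fixed dose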
CHOP inh – CHOP inhibition in unfolded protein response; CHO-K1 CHOP-promoter luciferase, tunicamycin-induced, 15-18 h; inhibition, % at 10 µM; 220,000 tested, 3.8% active;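 active = compounds that reduced the stress-induced luciferase reporter signal by more than about 70% of percent inhibition, limit read from the data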;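 note: 0% = tunicamycin plus vehicle and 100% = wells without tunicamycin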
CHOP confirm – confirmation of CHOP induction inhibitors; CHO-CHOP promoter luciferase reporter, tunicamycin-induced, luminescence; shares compounds with CHOP inh; 2,100 tested, 45% active; inhibition, % at 10 µM;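 active = mean of three repeat readings of reporter signal inhibition above a set limit, cut at about 70% in these data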;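 note: 0% = tunicamycin plus vehicle and 100% = wells lacking tunicamycin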
* = called active by the depositor; nt = no result shown.

SMILES | UPR XBP1 act | CHOP UPR activ | MPTP inh | aDG glyco act | NR3A LBD binder | CHOP inh | CHOP confirm
Nc1c(S(=O)(=O)c2cccc(Cl)c2)c2nc3ccccc3nc2n1/N=C/c1ccc(O)c(O)c1 | 11.9 | 16.3 | nt | nt | nt | 107.4* | 102.8*
Cc1ccc(C2CN(C)C3(C(=O)Nc4ccccc43)C23COc2ccccc2C3=O)cc1 (stereo not given) | 1.2 | -2.5 | 10.4 | 0.0 | -2.8 | 106.8* | 88.1*
Cc1ccc(S(=O)(=O)c2cc3cc(Br)ccc3oc2=O)cc1 | 2.2 | 1.9 | 1.9 | 0.4 | 6.9 | 3.4 | nt
CC(C)(CNS(=O)(=O)c1ccc2ccccc2c1)N1CCOCC1 | -1.4 | -0.2 | -2.6 | 2.5 | 1.2 | nt | nt
CCOC(=O)c1cn(Cc2ccc(C)cc2)c2cc(F)ccc2c1=O | 1.4 | 1.6 | 0.2 | 0.0 | 0.6 | nt | nt
O=C(/C=C/c1ccccc1)Nc1cccc(C(=O)O)c1 | -12.8 | -9.9 | 0.2 | -0.1 | 1.4 | 97.2* | 116.1*
O=C1C(Cl)=C(N2CCCCCC2)C(=O)N1c1ccccc1 | -0.1 | -2.7 | -0.3 | 0.4 | -1.4 | 51.2 | nt
COc1ccccc1Nc1nc(-c2ccccc2O)nc2ccccc12 | -0.9 | -0.8 | 1.0 | -0.1 | 3.7 | -38.0 | nt
O=C(C[n+]1cn(C(F)F)c2ccccc21)c1ccc(Br)cc1 | 0.5 | -1.5 | 1.4 | -0.1 | -1.1 | 100.6* | 15.3
O=C1c2sc3nc4ccccc4n3c2C(=O)N1c1ccccc1Cl | -0.7 | 4.2 | 2.1 | 0.0 | -7.2 | 106.1* | -5.1
CCCc1nc2c(C)cc(Br)cn2c1Cc1ccc(C)cc1 | nt | nt | 1.7 | 0.0 | nt | nt | nt
Cc1ccc(NC(=O)CCl)cc1S(=O)(=O)N1CCCCCC1 | -4.4 | 34.4 | -1.5 | 0.2 | 0.6 | 107.9* | 134.3*
C[C@H](NC(=O)c1[nH]cnc1C(=O)Nc1ccc(CNC(=O)OC(C)(C)C)cc1)C(=O)OC(C)(C)C | 2.5 | 2.7 | 1.6 | -0.3 | -10.2 | 98.1* | 78.1*
N#CC1=C(N)Oc2n[nH]c(-c3cccs3)c2C1C1CCCCC1 (stereo not given) | 0.3 | 0.6 | 1.8 | -0.1 | -21.0 | 103.8* | 37.2
O=[N+]([O-])c1c(NCCCO)cc(Sc2nc3ccccc3s2)c2nonc12 | -7.3 | -9.1 | 13.1 | -0.5 | -5.7 | 109.4* | 71.4*
CC(=O)c1ccc(NC(=S)NN2C(C)CCCC2C)cc1 (stereo not given) | 0.0 | 1.2 | 4.3 | 0.2 | -0.6 | 20.0 | nt
CCOC(=O)C1=C(O)/C(=C/c2ccc(CNC(=O)C(=O)Nc3ccc(C)cc3)o2)N=C1C | -2.1 | -2.5 | 0.9 | 0.3 | -2.2 | 105.7* | 109.0*
CCC(c1nnnn1Cc1ccccc1)N(Cc1ccco1)Cc1cc2cc(OC)ccc2[nH]c1=O (stereo not given) | -3.0 | 1.4 | -4.5 | 0.0 | 0.9 | 3.9 | nt
C/C(=N/NC(=O)c1cccs1)c1ccc(NC(=O)COc2ccc(Cl)cc2Cl)cc1 | 8.6 | 15.5 | 2.2 | 0.2 | -5.1 | 59.1 | nt
Cn1ncc2c(N3CCN(c4ccccc4F)CC3)ncnc21 | 2.7 | 2.2 | -2.5 | 0.1 | 1.6 | -3.2 | nt
COc1ccccc1-c1nnc(NC(=O)c2ccc(S(=O)(=O)N(C)Cc3ccccc3)cc2)o1 | 1.2 | 24.3 | nt | nt | 0.3 | 97.3* | 97.1*
Cc1ccc2nc(Nc3ccc4[nH]c(=O)[nH]c4c3)c(-n3nc(C)cc3C)nc2c1 | 4.4 | 2.2 | 6.7 | 0.2 | -12.0 | 104.1* | 114.4*
Cc1ccccc1CNc1ccc(C(CC(N)=O)NC(=O)c2ccc(Br)cc2)cc1[N+](=O)[O-] (stereo not given) | -0.1 | 0.0 | 1.2 | -0.1 | -2.1 | 103.2* | 24.3
Brc1cc(Br)c2nc(-c3cccs3)ccc2c1 | 2.1 | 2.6 | 11.8 | -0.2 | 3.1 | 69.3 | nt
Cc1ccc(S(=O)(=O)N2CCCCC2)cc1NC(=O)c1ccncc1 | -2.4 | -0.9 | -2.5 | 0.0 | -0.3 | nt | nt
SMILES | UPR XBP1 act | CHOP UPR activ | MPTP inh | aDG glyco act | NR3A LBD binder | CHOP inh | CHOP confirm
COc1ccc2nc(NC(=O)C3CCCN(S(=O)(=O)c4cccs4)C3)sc2c1 (stereo not given) | -4.2 | -1.2 | -2.2 | 0.4 | -5.1 | 96.2* | 51.1
CCCn1c(CN2CCN(C(=O)c3ccco3)CC2)nc2cc(S(=O)(=O)N(C)C)ccc21 | 1.0 | -1.2 | -0.3 | -0.2 | 3.0 | nt | nt
O=C(CCl)c1ccc2c(c1)CCN2C(=O)C1CCCCC1 | -7.8 | -7.0 | -3.6 | 0.3 | 0.2 | 109.4* | 18.7
Cn1ncc2c(O/N=C(\N)c3ccc(C(C)(C)C)cc3)ncnc21 | 8.6 | 6.7 | 4.9 | -0.3 | 3.0 | 98.9* | 85.4*
Cn1c(CC(=O)Nc2ccccc2)c(Sc2ccccc2)c2ccccc21 | -3.1 | -2.3 | 23.0 | 0.0 | 3.6 | 47.6 | nt
CN[C@H](C)C(=O)NC[C@H]1O[C@@H](n2cnc3c(N)ncnc32)[C@H](O)[C@@H]1O | -0.2 | 2.5 | -0.8 | -0.1 | 1.2 | nt | nt
O=C(CCl)N1CCN2C(=O)c3ccccc3C12c1ccc(Cl)cc1 (stereo not given) | -10.3 | -0.9 | -0.8 | -0.4 | 1.9 | 105.4* | 112.9*
COc1ccc(-c2csc(N3N=C(C)C(C)C3=O)n2)cc1 (stereo not given) | -0.6 | 3.6 | 0.4 | -0.4 | -0.8 | -33.4 | nt
Cc1cc(C)c(S(=O)(=O)c2ccccc2)c(OC(=O)c2cc(F)c(F)cc2Cl)n1 | -1.2 | 0.1 | -1.2 | -0.1 | -18.6 | 107.5* | 138.6*
O=C(COc1ccc(Cl)cc1)N(Cc1ccccc1)c1nc(-c2ccccc2)cs1 | 6.0 | 3.0 | 2.2 | 0.1 | -2.1 | 103.1* | 54.0
COc1ccc2c(c1)nc(SCC(O)c1ccccc1)n2C (stereo not given) | 4.6 | 1.3 | 2.2 | 0.7 | -0.8 | 11.4 | nt
CCCCN(C(=O)c1ccc(NC2CC2)c([N+](=O)[O-])c1)c1c(N)n(CC(C)C)c(=O)[nH]c1=O | 0.0 | 5.0 | 0.0 | 0.1 | 4.5 | nt | nt
CCOC(=O)/C=c1\s/c(=C\c2sccc2C)c(=O)n1CC(=O)NCc1ccc(C)cc1 | 63.9* | 53.9* | nt | nt | nt | 99.4* | 20.4
NC(=O)CC(NC(=O)Cc1cccc2ccccc12)c1ccc(NC2CCCCC2)c([N+](=O)[O-])c1 (stereo not given) | -0.4 | 0.7 | 1.8 | 0.0 | -1.8 | 105.0* | 13.1
O=C(Cc1ccccc1)Nc1cccc([N+](=O)[O-])c1 | 1.8 | -0.8 | 9.5 | -0.1 | -2.8 | 5.6 | nt
Cc1cc(C)c2nc(-c3ccccn3)cc(C(=O)Nc3cc(C)on3)c2c1 | 8.1 | -0.5 | 4.3 | -0.4 | 0.9 | 101.1* | 98.6*
O=C1C=C(c2ccc3ccccc3c2)C[C@@H](c2ccc(Cl)cc2)C1 | 1.2 | 2.3 | -1.8 | -0.1 | 2.7 | nt | nt
